Laboratory results reported in publication PMC6175093 (Journal of Clinical Pharmacology, 2018).
Where two headings read alike, the source gives them in different places.

Columns and labels:
[1] = format: in vivo, human; conditions: metabolite; for t½: mean (SD); for Tmax: median (minimum, maximum)
Method in brief: (§1)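 Randomized two-sequence crossover in healthy adults, ≥10-day washout. Single oral 4-mg rosiglitazone was given alone on day 1, or on day 3 of the test compound regimen (1250 mg loading dose on day 1, then 750 mg once daily for 7 more days), after a 10-h fast. K2EDTA blood was drawn predose to 120 h and plasma stored at ~−70°C. LC-MS/MS, LLOQ 0.500 ng/mL. GMR (90%CI) came from a linear mixed effect model.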

[2] = format: in vivo, human; conditions: for AUC / AUC_%Extrap_obs: geometric mean (CV%)
Method in brief: as §1

[3] = Safety and tolerability in phase 1 study; format: in vivo, human
Method in brief: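 Healthy adults in a two-period crossover: single oral 4-mg rosiglitazone alone, and the test compound (1250 mg on day 1, 750 mg daily for 7 days) with rosiglitazone on day 3. Dosing was fasted. Adverse events were recorded from informed consent until 14 days after the last dose and graded by intensity.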

other CYP isoforms = conditions: ref Wring SA, Park SM, unpublished data on file; cited from earlier work
CYP2C8 [4] = conditions: inhibition of CYP2C8‐mediated N‐desethyl‐amodiaquine activity; ref Wring SA, Park SM, unpublished data on file; cited from earlier work
[5] = tested on: Candida and Aspergillus species clinical isolates; conditions: cited from earlier work
[6] = phase 1 drug‐drug interaction study; cited from earlier work
CYP2C8 [7] = test: In vitro CYP2C8 inhibition; format: in vitro ADME
[8] = cited from earlier work
[9] = Phase 1 study: plasma PK of SCY‐078 after loading dose and repeat daily doses; format: in vivo, human
Method in brief: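 Healthy adults fasted 10 h, then took the oral test compound: 1250-mg loading dose on day 1, then 750 mg once daily for 7 more days. Blood was drawn predose and 0.5–24 h on day 1, predose and 0.5–16 h on day 3, and as troughs before dosing on days 4–8. K2EDTA plasma was centrifuged at 2000 g and stored at ~−70°C. Validated LC-MS/MS, LLOQ 5.00 ng/mL.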

Candida species = conditions: in vivo murine models for invasive fungal infections with Candida species; cited from earlier work
[10] = rosiglitazone 4 mg + SCY‐078 750 mg, day 3, n = 17, geometric mean (CV%)
[11] = rosiglitazone 4 mg + SCY‐078 750 mg, day 3, n = 17
[12] = rosiglitazone 4 mg alone, day 1, n = 17, geometric mean (CV%)
[13] = rosiglitazone 4 mg alone, day 1, n = 17
[14] = both, human, plasma, oral, 4 mg
[15] = all treatments pooled, 24 subjects
[16] = both, human, plasma, po, 1250 mg

In the case of O=C1NC(=O)C(Cc2ccc(OCCNc3ccccn3)cc2)S1 (stereo not shown) [N‐Desmethylrosiglitazone, N‐desmethylrosiglitazone], the AUC ([1]; 0 to infinity, rosiglitazone 4 mg + SCY‐078 750 mg, day 3, n = 17, geometric mean (CV%)) is reported as 2260 (15.5) μg·hr/mL, the “AUC0‐24h GMR rosiglitazone + SCY‐078 vs rosiglitazone alone” value ([1]; geometric mean ratio (90%CI)) is reported as 0.97 (0.89‐1.06) and the “AUC0‐last GMR rosiglitazone + SCY‐078 vs rosiglitazone alone” value ([1]; geometric mean ratio (90%CI)) is reported as 1.03 (0.95‐1.12). For the same molecule, the “AUC GMR rosiglitazone + SCY‐078 vs rosiglitazone alone” value ([1]; geometric mean ratio (90%CI)) was 1.03 (0.95‐1.12), the “Cmax GMR rosiglitazone + SCY‐078 vs rosiglitazone alone” value ([1]; geometric mean ratio (90%CI)) was 0.97 (0.88‐1.07) and the AUC0‐24h [1, 10] was 1.31 µg·h/mL. For the same molecule, the AUC0‐last [1, 10] was 2.24 µg·h/mL, the AUC_%Extrap_obs [1, 10] was 0.90 (45.6) % and the Cmax [1, 10] was 70.4 (16.4) ng/mL. For the same molecule, the t½ [1, 11] was 15.2 (2.3) h, the Tmax [1, 11] was 8.0 (6.0, 16.0) h and the AUC0‐24h [1, 12] was 1.34 µg·h/mL. For the same molecule, the AUC0‐last [1, 12] was 2.17 µg·h/mL, the AUC_%Extrap_obs [1, 12] was 0.91 (52.4) % and the Cmax [1, 12] was 72.8 (17.6) ng/mL. For the same molecule, the t½ [1, 13] was 14.5 (2.4) h and the Tmax [1, 13] was 6.0 (4.0, 12.0) h.
Work on CN(CCOc1ccc(CC2SC(=O)NC2=O)cc1)c1ccccn1 (stereo not shown) [Rosiglitazone, rosiglitazone] yielded a Cmax [2, 14] of 295 ng/mL, a Tmax [2, 14] of 0.5 h and a half-life [2, 14] of 3.7 h. For the same molecule, the AUC ([2]; both, human, plasma, oral, AUC0‐24h, rosiglitazone 4 mg + SCY‐078 750 mg, day 3, n = 17) was 1420 µg·h/mL, the AUC ([2]; both, human, plasma, oral, AUC0‐last, rosiglitazone 4 mg + SCY‐078 750 mg, day 3, n = 17) was 1440 µg·h/mL and the “AUC0‐24h GMR rosiglitazone + SCY‐078 vs rosiglitazone alone” value ([2]; geometric mean ratio (90%CI)) was 0.98 (0.89‐1.08). For the same molecule, the “AUC0‐last GMR rosiglitazone + SCY‐078 vs rosiglitazone alone” value ([2]; geometric mean ratio (90%CI)) was 0.99 (0.90‐1.10), the “AUC GMR rosiglitazone + SCY‐078 vs rosiglitazone alone” value ([2]; geometric mean ratio (90%CI)) was 0.99 (0.90‐1.10) and the “Cmax GMR rosiglitazone + SCY‐078 vs rosiglitazone alone” value ([2]; geometric mean ratio (90%CI)) was 0.80 (0.70‐0.90). For the same molecule, the AUC_%Extrap_obs [2, 11] was 0.71 (62.2) %, the AUC_%Extrap_obs [2, 13] was 0.58 (74.3) % and the “treatment‐emergent AE: diarrhea” value ([3]; all treatments pooled (rosiglitazone alone and with SCY‐078), 24 subjects) was 58.3%. For the same molecule, the “serious AEs and deaths” value [3, 15] was “no serious AEs”, the “treatment‐emergent AE: abdominal pain” value [3, 15] was 41.7% and the “treatment‐emergent AE: contact dermatitis” value [3, 15] was 8.3%. The “treatment‐emergent AE: dizziness” value [3, 15] was 8.3%, the “treatment‐emergent AE: headache” value [3, 15] was 16.7% and the “treatment‐emergent AE: menstruation irregularity” value [3, 15] was 12.5%. The “treatment‐emergent AE: nausea” value [3, 15] was 41.7%, the “treatment‐emergent AE: somnolence” value [3, 15] was 8.3% and the “treatment‐emergent AE: vomiting” value [3, 15] was 25%. The tolerability ([3]; rosiglitazone in the presence and absence of repeat doses of SCY‐078, healthy subjects) was “generally well tolerated”.
For CC(C)[C@@H](C)[C@@]1(C)CC[C@]2(C)[C@H]3CC[C@@H]4[C@@]5(COC[C@@]4(C)[C@@H](OC[C@](C)(N)C(C)(C)C)[C@H](n4ncnc4-c4ccncc4)C5)C3=CC[C@@]2(C)[C@@H]1C(=O)O [SCY‐078], the “IC50 values for other CYP isoforms, fold higher than CYP2C8” value (other CYP isoforms) is given as greater than 5 fold, the IC50 (CYP2C8 [4]) is given as roughly 300 nM and the “in vitro activity against Candida and Aspergillus species clinical isolates” value [5] is given as “potent in vitro activity”. The “activity against azole‐resistant, most echinocandin‐resistant, and multidrug‐resistant strains of Candida species” value ([5]; in vitro) was “retained activity”, the interaction with tacrolimus [6] was “no clinically relevant interaction” and the “unbound concentration in plasma as % of the CYP2C8 IC50” value (CYP2C8 [7]; day 3 Cmax, based on 99.7% binding to plasma proteins) was roughly 3%. For the same molecule, the “plasma Cmax exceeds the in vitro CYP2C8 IC50” value (CYP2C8 [7]; day 3 total Cmax vs IC50) was “approximately 4 fold”, the “binding to plasma proteins” value [8] was 99.7% and the Tmax ([9]; both, human, plasma, oral) was 6 h. The AUC [9, 16] was 11.6 µg·h/mL, the Tmax [9, 16] was 6 h and the concentration at 24 h [9, 16] was 294 ng/mL. For the same molecule, the Cmax ([9]; both, human, plasma, po, 1250 mg, Cmax, day 1, oral 1250‐mg loading dose, fasted, geometric mean (CV%)) was 783 ng/mL, the “maximum concentration in plasma” value ([9]; day 3, once‐daily oral regimen, molar equivalent of ∼0.93 μg/mL) was 1.28 µM and the absorption ([9]; following the loading dose and repeated daily doses) was “well absorbed”. For the same molecule, the efficacy target exposure (Candida species) was 11.2 μg·h^2/mL.
